From ChEMBL document CHEMBL2146464, “Structure-activity relationship study of nitrosopyrimidines acting as antifungal agents” (Bioorg Med Chem, 2012)
≈ marks a conversion by molar mass, not a printed value. Calls of active or inactive are those of the source. The calls are words filed in the database; no cut-off is given here.

How the values were obtained:
Candida tropicalis [1] = assay: Antifungal activity against Candida tropicalis assessed as growth inhibition at 15.6 ug/mL by microplate reader analysis; type: functional; conditions: read-out: GI
Cryptococcus neoformans [2] = assay: Antifungal activity against Cryptococcus neoformans ATCC 32264 assessed as growth inhibition at 31.25 ug/mL after 48 hrs by microplate reader analysis; type: functional; conditions: ATCC 32264, 48 h, read-out: GI
Outline: (§1)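 Microplate growth-inhibition assay in RPMI-1640, compound at final 250–0.98 µg/mL (DMSO ≤1%). Inoculum 1–5 × 10³ CFU/mL. Sterility and DMSO growth controls included. Percent inhibition is computed from blank-corrected OD relative to the growth control, tested in duplicate.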

Candida albicans [3] = assay: Antifungal activity against Candida albicans ATCC 10231 assessed as growth inhibition at 250 ug/mL after 24 hrs by microplate reader analysis; type: functional; conditions: ATCC 10231, 24 h, read-out: GI
Outline: (§2)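 96-well RPMI-1640 wells with compound at final 250–0.98 µg/mL (DMSO ≤1%). Inoculum 100 µL, 1–5 × 10³ CFU/mL, 200 µL final. Each well includes growth (DMSO, no compound) and sterility controls. % inhibition = 100 − (CTW−SCW)/(GCW−SCW) × 100, run in duplicate.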

Candida tropicalis [4] = assay: Antifungal activity against Candida tropicalis assessed as growth inhibition at 7.8 ug/mL by microplate reader analysis; type: functional; conditions: read-out: GI
Cryptococcus neoformans [5] = assay: Antifungal activity against Cryptococcus neoformans ATCC 32264 assessed as growth inhibition at 15.6 ug/mL after 48 hrs by microplate reader analysis; type: functional; conditions: ATCC 32264, 48 h, read-out: GI; outline: as §1
Cryptococcus neoformans [6] = assay: Antifungal activity against Cryptococcus neoformans ATCC 32264 assessed as growth inhibition at 250 ug/mL after 48 hrs by microplate reader analysis; type: functional; conditions: ATCC 32264, 48 h, read-out: GI; outline: as §1
Candida tropicalis [7] = assay: Antifungal activity against Candida tropicalis after 48 hrs by NCCLS broth microdilution method; type: functional; conditions: read-out: MIC100
Outline: (§3)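 Yeast MIC by NCCLS M27-A3 broth microdilution in RPMI-1640 buffered to pH 7.0 with MOPS. Twofold dilutions of 250–0.98 µg/mL, final DMSO ≤1%. Inoculum 1–5 × 10³ CFU/mL. Incubated at 30 °C in a moist dark chamber. Read visually at 48 h. MIC100 is the lowest concentration with no visible growth versus drug-free control.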

Candida albicans [8] = assay: Antifungal activity against Candida albicans ATCC 10231 assessed as growth inhibition at 125 ug/mL after 24 hrs by microplate reader analysis; type: functional; conditions: ATCC 10231, 24 h, read-out: GI; outline: as §2
[9] = Acute toxicity in bony fish assessed as mortality at 35 ug/mL after 96 hrs; conditions: actinopterygii; read-out: Activity
Outline: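 Guppy (Poecilia reticulata) acute static exposure: 10 fish per concentration in 2 L wide-mouthed jars holding the test solution. Compounds were added from […] to give the final concentrations. Dead fish were counted and removed every 24 h, with general condition noted; percentage mortality was scored at 96 h. Two experiments, each in triplicate.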

Cryptococcus neoformans [10] = assay: Antifungal activity against Cryptococcus neoformans ATCC 32264 after 48 hrs by microplate reader analysis; type: functional; conditions: ATCC 32264, 48 h; outline: as §1
Candida tropicalis [11] = assay: Antifungal activity against Candida tropicalis assessed as growth inhibition at 62.5 ug/mL by microplate reader analysis; type: functional; conditions: read-out: GI
Candida albicans [12] = assay: Antifungal activity against Candida albicans ATCC 10231 assessed as growth inhibition at 62.5 ug/mL after 24 hrs by microplate reader analysis; type: functional; conditions: ATCC 10231, 24 h, read-out: GI; outline: as §2
Aspergillus flavus = assay: Antifungal activity against Aspergillus flavus ATCC 9170 at 0.98 to 250 ug/mL by NCCLS broth microdilution method; type: functional, organism-based
Outline: (§4)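 MIC by broth microdilution per NCCLS M27-A3/M38-A2 in RPMI-1640 buffered to pH 7.0 with MOPS. Twofold dilutions from 250–0.98 µg/mL, final DMSO ≤1%. Inoculum 1–5 × 10³ CFU/mL. Incubated in a moist dark chamber, 30 °C for Aspergillus and 28–30 °C for dermatophytes. Read visually when control growth allowed. Endpoint is the lowest concentration giving total inhibition of visible growth (MIC100).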

Cryptococcus neoformans [13] = assay: Antifungal activity against Cryptococcus neoformans ATCC 32264 assessed as growth inhibition at 62.5 ug/mL after 48 hrs by microplate reader analysis; type: functional; conditions: ATCC 32264, 48 h, read-out: GI; outline: as §1
Candida albicans [14] = assay: Antifungal activity against Candida albicans ATCC 10231 after 48 hrs by NCCLS broth microdilution method; type: functional; conditions: ATCC 10231, 48 h, read-out: MIC100; outline: as §3
Trichophyton rubrum [15] = assay: Antifungal activity against Trichophyton rubrum CCC 110 by NCCLS broth microdilution method; type: functional; conditions: read-out: MIC100; outline: as §4
Candida tropicalis [16] = assay: Fungicidal activity against Candida tropicalis after 48 hrs by agar plate dilution method; type: functional
Outline: (§5)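 MFC: after the microdilution MIC, material from each clear well was plated onto RPMI-1640 agar buffered with MOPS. Plates incubated at 30 °C and read after 48 h. MFC is the lowest concentration giving total inhibition of visible growth.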

Candida albicans [17] = assay: Antifungal activity against Candida albicans ATCC 10231 after 24 hrs by microplate reader analysis; type: functional; conditions: ATCC 10231, 24 h; outline: as §2
Trichophyton rubrum [18] = assay: Fungicidal activity against Trichophyton rubrum CCC 110 at 0.98 to 250 ug/mL after 48 hrs by agar plate dilution method; type: functional, organism-based
Outline: (§6)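 Samples from each clear well of the MIC broth microdilution tray were plated onto RPMI-1640 agar buffered with MOPS. That tray had compounds twofold diluted in RPMI (pH 7.0, MOPS) from 250–0.98 µg/mL with inoculum of 1–5 × 10³ CFU/mL, incubated at 28–30 °C for dermatophytes. Plates were incubated at 30 °C and read at 48 h. MFC was taken as the lowest concentration giving total inhibition of visible growth.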

Candida tropicalis [19] = assay: Antifungal activity against Candida tropicalis assessed as growth inhibition at 3.9 ug/mL by microplate reader analysis; type: functional; conditions: read-out: GI
Cryptococcus neoformans [20] = assay: Antifungal activity against Cryptococcus neoformans ATCC 32264 assessed as growth inhibition at 3.9 ug/mL after 48 hrs by microplate reader analysis; type: functional; conditions: ATCC 32264, 48 h, read-out: GI; outline: as §1
Nannizzia gypsea = assay: Antifungal activity against Microsporum gypseum CCC 115 at 0.98 to 250 ug/mL by NCCLS broth microdilution method; type: functional, organism-based; outline: as §4
Candida tropicalis [21] = assay: Antifungal activity against Candida tropicalis assessed as growth inhibition at 250 ug/mL by microplate reader analysis; type: functional; conditions: read-out: GI
Candida albicans [22] = assay: Antifungal activity against Candida albicans ATCC 10231 assessed as growth inhibition at 15.6 ug/mL after 24 hrs by microplate reader analysis; type: functional; conditions: ATCC 10231, 24 h, read-out: GI; outline: as §2
[23] = system: Trichophyton mentagrophytes; assay: Antifungal activity against Trichophyton mentagrophytes ATCC 9972 by NCCLS broth microdilution method; type: functional; conditions: read-out: MIC100; outline: as §4
Cryptococcus neoformans [24] = assay: Antifungal activity against Cryptococcus neoformans ATCC 32264 after 48 hrs by NCCLS broth microdilution method; type: functional; conditions: ATCC 32264, 48 h, read-out: MIC100; outline: as §3
[25] = system: Trichophyton mentagrophytes; assay: Fungicidal activity against Trichophyton mentagrophytes ATCC 9972 at 0.98 to 250 ug/mL after 48 hrs by agar plate dilution method; type: functional, organism-based; outline: as §6
Cryptococcus neoformans [26] = assay: Antifungal activity against Cryptococcus neoformans ATCC 32264 assessed as growth inhibition at 125 ug/mL after 48 hrs by microplate reader analysis; type: functional; conditions: ATCC 32264, 48 h, read-out: GI; outline: as §1
Candida tropicalis [27] = assay: Antifungal activity against Candida tropicalis assessed as growth inhibition at 31.25 ug/mL by microplate reader analysis; type: functional; conditions: read-out: GI
Aspergillus fumigatus = assay: Antifungal activity against Aspergillus fumigatus ATCC 26934 at 0.98 to 250 ug/mL by NCCLS broth microdilution method; type: functional, organism-based; outline: as §4
Cryptococcus neoformans [28] = assay: Fungicidal activity against Cryptococcus neoformans ATCC 32264 after 48 hrs by agar plate dilution method; type: functional; conditions: ATCC 32264, 48 h; outline: as §5
Candida albicans [29] = assay: Antifungal activity against Candida albicans ATCC 10231 assessed as growth inhibition at 7.8 ug/mL after 24 hrs by microplate reader analysis; type: functional; conditions: ATCC 10231, 24 h, read-out: GI; outline: as §2
Aspergillus niger = assay: Antifungal activity against Aspergillus niger ATCC 9029 at 0.98 to 250 ug/mL by NCCLS broth microdilution method; type: functional, organism-based; outline: as §4
Candida albicans [30] = assay: Antifungal activity against Candida albicans ATCC 10231 assessed as growth inhibition at 31.25 ug/mL after 24 hrs by microplate reader analysis; type: functional; conditions: ATCC 10231, 24 h, read-out: GI; outline: as §2
Candida albicans [31] = assay: Antifungal activity against Candida albicans ATCC 10231 assessed as growth inhibition at 3.9 ug/mL after 24 hrs by microplate reader analysis; type: functional; conditions: ATCC 10231, 24 h, read-out: GI; outline: as §2
Candida albicans [32] = assay: Fungicidal activity against Candida albicans ATCC 10231 after 48 hrs by agar plate dilution method; type: functional; conditions: ATCC 10231, 48 h; outline: as §5
Candida tropicalis [33] = assay: Antifungal activity against Candida tropicalis assessed as growth inhibition at 125 ug/mL by microplate reader analysis; type: functional; conditions: read-out: GI
Candida tropicalis [34] = assay: Antifungal activity against Candida tropicalis by microplate reader analysis; type: functional
Cryptococcus neoformans [35] = assay: Antifungal activity against Cryptococcus neoformans ATCC 32264 assessed as growth inhibition at 7.8 ug/mL after 48 hrs by microplate reader analysis; type: functional; conditions: ATCC 32264, 48 h, read-out: GI; outline: as §1

CCCCNc1nc(N)nc(OC)c1N=O
inhibition of growth at 15.6 µg/mL (Candida tropicalis [1]): 85.2% | inhibition of growth at 31.25 µg/mL (Cryptococcus neoformans [2]): 75% | inhibition of growth at 250 µg/mL (Candida albicans [3]): 100% | inhibition of growth at 7.8 µg/mL (Candida tropicalis [4]): 57.7% | inhibition of growth at 15.6 µg/mL (Cryptococcus neoformans [5]): 63.1% | inhibition of growth at 250 µg/mL (Cryptococcus neoformans [6]): 100% | MIC (Candida tropicalis [7]): 62.5 µg/mL (≈ 277 µM) | inhibition of growth at 125 µg/mL (Candida albicans [8]): 100% | mortality at 96 h, 35 ug/mL [9]: 0% | MIC50 (Cryptococcus neoformans [10]): 7.8 µg/mL (≈ 34.6 µM) | inhibition of growth at 62.5 µg/mL (Candida tropicalis [11]): 100% | inhibition of growth at 62.5 µg/mL (Candida albicans [12]): 100% | Activity (Aspergillus flavus): inactive | inhibition of growth at 62.5 µg/mL (Cryptococcus neoformans [13]): 85.5% | MIC (Candida albicans [14]): 62.5 µg/mL (≈ 277 µM) | MIC (Trichophyton rubrum [15]): 250 µg/mL (≈ 1110 µM) | MFC (Candida tropicalis [16]): 250 µg/mL (≈ 1110 µM) | MIC50 (Candida albicans [17]): 7.8 µg/mL (≈ 34.6 µM) | Activity (Trichophyton rubrum [18]): inactive | inhibition of growth at 3.9 µg/mL (Candida tropicalis [19]): 16.3% | inhibition of growth at 3.9 µg/mL (Cryptococcus neoformans [20]): 11.3% | Activity (Nannizzia gypsea): inactive | inhibition of growth at 250 µg/mL (Candida tropicalis [21]): 100% | inhibition of growth at 15.6 µg/mL (Candida albicans [22]): 86.2% | MIC [23]: 250 µg/mL (≈ 1110 µM) | MIC (Cryptococcus neoformans [24]): 125 µg/mL (≈ 555 µM) | Activity [25]: inactive | inhibition of growth at 125 µg/mL (Cryptococcus neoformans [26]): 100% | inhibition of growth at 31.25 µg/mL (Candida tropicalis [27]): 93.2% | Activity (Aspergillus fumigatus): inactive | MFC (Cryptococcus neoformans [28]): 250 µg/mL (≈ 1110 µM) | inhibition of growth at 7.8 µg/mL (Candida albicans [29]): 50.4% | Activity (Aspergillus niger): inactive | inhibition of growth at 31.25 µg/mL (Candida albicans [30]): 98.2% | inhibition of growth at 3.9 µg/mL (Candida albicans [31]): 20% | MFC (Candida albicans [32]): 250 µg/mL (≈ 1110 µM) | inhibition of growth at 125 µg/mL (Candida tropicalis [33]): 100% | MIC50 (Candida tropicalis [34]): 7.8 µg/mL (≈ 34.6 µM) | inhibition of growth at 7.8 µg/mL (Cryptococcus neoformans [35]): 52.4%
